# Screening results (PubChem BioAssay)
# Sampled rows, rich in hits. Any-hit rate of the full collection: about 4.2%.
# GalR3 antag = GalR3 antagonists in HEK293 cells, primary screen, cell-based, fluorescence readout. Galanin receptor type 3 (Homo sapiens), O60755. HEK293 GalR3-CNG cAMP membrane potential fluorescence; galR3 body fused to GalR1 C-terminus. inhibition, % at 3 µM. 0.44% of 360,000 active. AID 651719, 2012;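 active = inhibition above the screen-wide average plus 3 SD, cut at about 13% in these data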;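 also: forskolin and galanin both at EC90 stimulate the cells; cAMP rise reported by CNG channel membrane potential dye signal; 0% = forskolin plus galanin with DMSO and 100% = forskolin alone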
# CHO parental Ca = ATP-evoked calcium signal inhibitors, parental CHO, primary screen, counter-screen for OX1R antagonist project, cell-based, fluorescence, Fluo-8 calcium dye. parental CHO-K1, ATP-induced calcium, Fluo-8 fluorescence. inhibition, % at 5.6 µM. 0.63% of 330,000 active. AID 463079, 2010;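 active = inhibition above that plate's mean sample inhibition plus 3 SD, cut at about 26% in these data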;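 also: 0% = ATP-challenged DMSO wells and 100% = DMSO wells without ATP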
#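 Assay system – parental CHO cells · Reagent – ATP stimulus · Detection – intracellular calcium via Fluo-8 no-wash fluorescent dye · Evaluation – percent inhibition of ATP-evoked calcium rise, normalized to controls · Controls – ATP wells versus no-ATP DMSO wells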
# OX1R antag-1 = antagonists of human orexin 1 receptor (OX1R); 1.8% of 330,000 active; OX1R-expressing cells, FRET antagonist read-out; AID 485270, 2010; inhibition, % at 6.6 µM; Orexin/Hypocretin receptor type 1 (Homo sapiens), O43613; in the data active = inhibition mostly above about 38%, no sharp cut-off; inactive = mostly below about 40%;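 also: 0% = agonist challenge alone and 100% = reference antagonist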
# TAAR1 ag = human TAAR1 agonists, primary screen, Fluo-8 calcium fluorescence, CHO RD-HGA16 cells; Trace amine-associated receptor 1 (Homo sapiens), Q96RJ0; vehicle wells 0%, saturating PEA agonist 100%; activation, % at 3 µM; 0.99% of 360,000 active;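 active = activation above the mean activation of all test compounds in the run plus 3 SD, cut at about 38% in these data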
# Target sequence (Q96RJ0 whole entry, looked up): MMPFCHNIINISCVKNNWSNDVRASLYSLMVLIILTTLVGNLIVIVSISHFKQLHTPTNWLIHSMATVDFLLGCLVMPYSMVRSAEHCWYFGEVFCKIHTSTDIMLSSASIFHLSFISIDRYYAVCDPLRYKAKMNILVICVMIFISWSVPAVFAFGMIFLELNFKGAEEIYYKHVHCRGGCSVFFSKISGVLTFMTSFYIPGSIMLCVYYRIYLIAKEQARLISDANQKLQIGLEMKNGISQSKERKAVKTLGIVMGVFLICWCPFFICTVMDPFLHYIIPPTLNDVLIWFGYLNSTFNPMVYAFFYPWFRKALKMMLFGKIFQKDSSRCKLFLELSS
#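 System: CHO-derived RD-HGA16 cells with stable Gα16 and human TAAR1. Times: 17-24 h plating, Fluo-8 75 min 37 °C, 30 min RT. Measured by: calcium-sensitive Fluo-8 signal, excitation 470-495, emission 515-575 nm. Read-out basis: % activation relative to PEA EC100 response. Control set: DMSO and PEA EC100. Repeats: no replicates (n 1).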
# OX1R antag-2 = OX1R (HCRTR1) antagonists, primary screen, fluorescence, CHO/OX1R cells, Fluo-8 calcium, orexin A. inhibition, % at 5 µM. 0.43% of 330,000 active. Fluo-8 calcium fluorescence. Orexin/Hypocretin receptor type 1 (Homo sapiens), O43613;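 active = inhibition above its plate's threshold, mean inhibition of all tested compounds on the plate plus 3 SD, cut at about 37% in these data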;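 also: 0% = orexin A challenge wells and 100% = SB-334867-A antagonist wells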
# TAAR1 antagonist = human TAAR1 antagonists, primary screen, Fluo-8 calcium fluorescence, CHO RD-HGA16 cells; Trace amine-associated receptor 1 (Homo sapiens), Q96RJ0; antagonist; inhibition, % at 3 µM; 1.5% of 360,000 active;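 active = inhibition above a per-plate cutoff, the mean inhibition of test compounds on that plate plus 3 SD, cut at about 49% in these data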;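 also: 0% = DMSO plus EC80 beta-PEA response and 100% = DMSO alone without agonist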
#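 Assay system: RD-HGA16 CHO cells with stable hTAAR1 and Gα16 / Reagent: EC80 β-phenethylamine stimulus / Doses: 3 µM, single point / Timing: dye loading 75 min at 37 °C, then 30 min room temperature / Measured by: Fluo-8 intracellular calcium dye fluorescence, real-time kinetic reads / Controls: vehicle wells and EC80 agonist wells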
# OX1R HTRF conf = OX1R (HCRTR1) antagonists, confirmation, cell-based, HTRF | shares compounds with OX1R antag-1 | OX1R-expressing cells, HTRF antagonist assay | inhibition, % at 6.6 µM | 49% of 1,800 active | AID 492964, 2010; in the data active = inhibition above about 55%;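 also: CHO cells expressing OX1R stimulated with orexin A at about EC80; 0% = agonist challenge alone and 100% = reference antagonist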
# CHO-K1 HTRF cnt = signal inhibition in parental CHO-K1 cells, counter-screen for OX1R antagonist project, cell-based, HTRF | AID 493232, 2011 | HTRF counterscreen | 48% of 1,800 active | shares compounds with OX1R antag-1 | inhibition, % at 6.6 µM; in the data active = inhibition above about 17%;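 also: 0% = agonist challenge with vehicle and 100% = vehicle alone without agonist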
# An asterisk follows results filed as active; x = no result shown; + = active, no number; ! = not confirmed by another sample.
SMILES,GalR3 antag,CHO parental Ca,OX1R antag-1,TAAR1 ag,OX1R antag-2,TAAR1 antagonist,OX1R HTRF conf,CHO-K1 HTRF cnt
CCOC(=O)C1(c2ccccc2)CCN(CCC(=O)Nc2ccc(OC)cc2)CC1,-10,x,x,5,x,-16,x,x
CCn1nc(-c2ccccc2)nc2c(=O)n(C)c(=O)nc1-2,x,-7,+,x,-14,x,102*,95*
Cn1c(=O)c2nncnc2n(C)c1=O,2,-4,125*,2,-12,-13,45,75*
Cc1cccn2c(=O)c3c(nc12)N1CCCCCC1C1(C3)C(=O)N(C)C(=O)N(C)C1=O (stereo unspecified),-4,-21,2,-3,-28,-21,x,x
O=C(NCCN1CCC2(CC1)C(=O)NCN2c1ccccc1)c1ccccc1F,-4,x,x,2,x,-11,x,x
N#CC(C#N)=NNc1ccc(S(N)(=O)=O)cc1,-1,-4,84*,-1,-4,-4,19,-1
CCC(CO)NC(=O)C1C=C2c3cccc4[nH]cc(c34)CC2N(C)C1 (stereo unspecified),x,-1,34,9,1,-22,x,x
CNC(=O)Oc1ccccc1C1CCCCC1,-7,x,x,0,x,-26,x,x
C/C=C1/C[C@@H](C)[C@](O)(CO)C(=O)OCC2=CCN3CC[C@@H](OC1=O)[C@@H]23,0,-6,6,1,4,-23,x,x
CSCCC(c1nnnn1C1CCCC1)N1CCC2(CC1)C(=O)NCN2c1ccccc1 (stereo unspecified),-8,x,x,7,x,15,x,x
CN1CCN(c2nc(N)cc(=O)[nH]2)CC1,-8,-2,-2,0,-23,-10,x,x
CN1CC=C2C(C#N)=C(N)C(C#N)(C#N)C(c3ccncc3)C2C1 (stereo unspecified),x,1,102*,x,-2,x,18,24*
CC[C@@H](CO)NC(=O)[C@@H]1C=C2c3cccc4c3c(cn4C)C[C@H]2N(C)C1,-4,0,84*!,3,1,-25,20,19*
O=[N+]([O-])c1ccc(N2CCOCC2)c2ccncc12,4,-12,107*,2,-17,-24,47,65*
OCCNc1c2c(nc3ccccc13)CCCC2,-3,5,5,10,6,1,x,x
C=C1C[C@]2(O)[C@@]3(C)CCC(=O)C(C)(C)C3=C(O)C(=O)[C@@]2(C)[C@@H]2C(=O)O[C@@](C)(C(=O)OC)C(=O)[C@@]12C,1,-13,8,2,-13,-29,x,x
O=c1c2ccccc2[nH]c(=S)n1-c1cccc(C(F)(F)F)c1,-2,x,x,5,x,1,x,x
CCOC(=O)c1c(N)n(CCCOC(=O)c2ccco2)c2nc3ccccc3nc12,1,-6,83*,5,-11,6,36,22*
COC(=O)C1=C(c2ccc(-c3ccccc3)c(F)c2)C[C@@H]2CC[C@H]1N2C(=O)N1CCC(O)CC1,-5,-22,3,9,-18,17,x,x
Cn1c(O)c(N=Nc2ccc(S(=O)(=O)N3CCOCC3)cc2)c(=O)n(C)c1=O,-1,-10,86*,2,3,-4,50,74*
